ChEMBL document CHEMBL4340510, “Design, synthesis, and biological evaluation of truncated deguelin derivatives as Hsp90 inhibitors” (Eur J Med Chem, 2019)

How the values were obtained:
NCI-H1299 [1] = experiment: Antiproliferative activity against human NCI-H1299 cells assessed as inhibition of cell growth at 1 uM after 72 hrs by MTT assay relative to control; type: functional; conditions: NCI-H1299, 72 h, read-out: GI
Procedure, shortened: (§1)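 Cells in RPMI 1640 are seeded at 4,000 cells/well and held 24 h at 37 °C, 5% CO2. Medium is replaced with compound-containing medium (DMSO ≤0.25%) for 72 h at 37 °C. MTT read-out by absorbance at 570 nm. Quadruplicate wells, repeated three times; values are means of three independent experiments.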

NCI-H1299 [2] = experiment: Antiproliferative activity against human NCI-H1299 cells assessed as inhibition of cell growth at 0.1 uM after 72 hrs by MTT assay relative to control; type: functional; conditions: NCI-H1299, 72 h, read-out: GI; procedure, shortened: as §1
NCI-H1299 [3] = experiment: Antiproliferative activity against human NCI-H1299 cells assessed as inhibition of cell growth at 10 uM after 72 hrs by MTT assay relative to control; type: functional; conditions: NCI-H1299, 72 h, read-out: GI; procedure, shortened: as §1
A549 = experiment: Antiproliferative activity against human A549 cells after 72 hrs by MTT assay; type: functional, cell-based; conditions: A549, 72 h; procedure, shortened: as §1
NCI-H1299 [4] = experiment: Antiproliferative activity against human NCI-H1299 cells after 72 hrs by MTT assay; type: functional, cell-based; conditions: NCI-H1299, 72 h; procedure, shortened: as §1
MCF7 = experiment: Antiproliferative activity against human MCF7 cells after 72 hrs by MTT assay; type: functional, cell-based; conditions: MCF7, 72 h; procedure, shortened: as §1
[5] = target: Heat shock protein HSP 90-alpha (Homo sapiens, UniProt P07900); experiment: Inhibition of FITC-geldanamycin binding to recombinant human full-length C-terminal His-tagged HSP90alpha […] (1 to 732 residues) expressed in Escherichia coli after 1 hr by fluorescence polarization assay

Row | SMILES | inhibition of growth at 1 µM (NCI-H1299 [1]) | inhibition of growth at 0.1 µM (NCI-H1299 [2]) | inhibition of growth at 10 µM (NCI-H1299 [3]) | IC50 (A549) | IC50 (NCI-H1299 [4]) | IC50 (MCF7) | IC50 [5]
1 | COc1cc(CC(=O)c2ccc3c(c2OC)C=CC(C)(C)O3)cc(OC)c1 | 10.2% | 7.1% | 40.1% |  |  |  | 
2 | COc1c(C(=O)Cc2ccc3c(c2)OCCO3)ccc2c1C=CC(C)(C)O2 | 6.5% | 3.5% | 28.1% |  |  |  | 
3 | COc1c(C(=O)Cc2ccccc2)ccc2c1C=CC(C)(C)O2 | 9.3% | 5.6% | 11.3% |  |  |  | 
4 | COc1cc(CC(=O)c2ccc3c(c2OC)CCC(C)(C)O3)cc(OC)c1OC | 30.6% | 11% | 67.5% | 5.33 µM | 5.72 µM | 5.22 µM | 0.28 µM
5 | COc1ccc(C(Cc2ccccc2)C(=O)c2ccc3c(c2OCc2ccccc2)C=CC(C)(C)O3)cc1OC (stereo not drawn) | 2.5% | 2.1% | 9.9% |  |  |  | 
6 | COc1ccc(CC(=O)c2ccc3c(c2O)C=CC(C)(C)O3)cc1OC | 8.2% | 4.8% | 45.3% |  |  |  | 
7 | COc1ccc(CC(=O)c2ccc3c(c2OC)C=CC(C)(C)O3)cc1 | 7.3% | 3.6% | 10.6% |  |  |  | 
8 | COc1ccc(CCC(=O)c2ccc3c(c2O)C=CC(C)(C)O3)cc1OC | 8.5% | 3.6% | 30.1% |  |  |  | 
9 | COc1c(C(=O)C(C)c2ccccc2)ccc2c1C=CC(C)(C)O2 (stereo not drawn) | 6.5% | 4.5% | 15.5% |  |  |  | 
10 | COc1cc2c(cc1OC)[C@@H]1C(=O)c3ccc4c(c3O[C@@H]1CO2)C=CC(C)(C)O4 [DEGUELIN] | 28.5% | 9.9% | 65.3% | 6.05 µM | 5.67 µM | 8.17 µM | 1.63 µM
11 | COc1cc(CC(=O)c2ccc3c(c2O)C=CC(C)(C)O3)cc(OC)c1OC | 19.7% | 9.7% | 49% | 13.1 µM | 12 µM | 11.2 µM | 0.43 µM
12 | CC(C)c1cc(C(=O)N2Cc3ccc(CN4CCN(C)CC4)cc3C2)c(O)cc1O [ONALESPIB] | 96.8% | 94.8% | 95.7% | 0.44 µM | 0.37 µM | 0.29 µM | 0.02 µM
13 | COc1ccc(CC(=O)c2ccc3c(c2OC(C)=O)C=CC(C)(C)O3)cc1OC | 6.2% | 4.1% | 19.5% |  |  |  | 
14 | COc1ccc(/C=C/c2ccc3c(c2OC)C=CC(C)(C)O3)cc1OC | 8.6% | 5.2% | 14.4% |  |  |  | 
15 | COc1cc(/C=C/C(=O)c2ccc3c(c2O)C=CC(C)(C)O3)cc(OC)c1OC | 8.7% | 3.8% | 12.3% |  |  |  | 
16 | COc1ccc(C(C)C(=O)c2ccc3c(c2OC)C=CC(C)(C)O3)cc1 (stereo not drawn) | 10.8% | 7.1% | 13.3% |  |  |  | 
17 | COc1ccc(OC)c(CC(=O)c2ccc3c(c2OC)C=CC(C)(C)O3)c1 | 10.4% | 4.7% | 38.2% |  |  |  | 
18 | COc1ccc(CC(=O)c2ccc3c(c2OC)C=CC(C)(C)O3)cc1OC | 10.7% | 5.1% | 47.3% | 6 µM | 11.8 µM | 6.88 µM | 0.09 µM
19 | COc1ccc(CC(O)c2ccc3c(c2OC)C=CC(C)(C)O3)cc1OC (stereo not drawn) | 10.8% | 6.5% | 19.8% |  |  |  | 
20 | CC1(C)C=Cc2c(ccc(C(=O)Cc3ccc(Cl)c(Cl)c3)c2O)O1 | 9.1% | 8.3% | 11.5% |  |  |  | 
21 | COc1cc(CC(=O)c2ccc3c(c2OC)C=CC(C)(C)O3)cc(OC)c1OC | 27.4% | 9.6% | 58.3% | 6.15 µM | 7.2 µM | 5.08 µM | 0.63 µM
22 | CC1(C)C=Cc2c(ccc(C(=O)Cc3ccccc3)c2O)O1 | 7.8% | 3.9% | 15.1% |  |  |  | 
23 | COc1ccc(CC(=O)c2ccc3c(c2O)C=CC(C)(C)O3)cc1 | 7.1% | 6.1% | 16.1% |  |  |  | 
24 | COc1ccc(CC(=O)c2ccc3c(c2OC)CCC(C)(C)O3)cc1OC | 12.4% | 7.2% | 49.3% | 7.2 µM | 12.6 µM | 7.86 µM | 0.15 µM
25 | COc1ccc(/C=C/C(=O)c2ccc3c(c2O)C=CC(C)(C)O3)cc1OC | 6.4% | 5.3% | 10.7% |  |  |  | 
